pIC50, pKd: −log10 of the molar value. Converted amounts (≈) assume the structure as drawn.

Data set [1] concerns the target T1, Intercellular adhesion molecule (ICAM-1), Integrin alpha-L/beta-2 (Homo sapiens, UniProt P05107+P20701). As to the kind of experiment: Inhibition of JY-8 cell adhesion via leukocyte function associated antigen 1 (LFA-1) to ICAM-1, range (120-140). It is filed as cell-based.
Data set [2] is described as follows: Dissociation constant was determined. It is filed as physicochemical.
The target of data set [3] is T1, Intercellular adhesion molecule (ICAM-1), Integrin alpha-L/beta-2. Put plainly: Inhibition of JY-8 cell adhesion via leukocyte function associated antigen 1 (LFA-1) to ICAM-1. The format is cell-based.
The target of data set [4] is Integrin alpha-L (Homo sapiens). Put plainly: Binding affinity to leukocyte function associated antigen 1 (LFA-1) I domain by NMR.
The target in data set [5] is T1, Intercellular adhesion molecule (ICAM-1), Integrin alpha-L/beta-2. Put plainly: Inhibition of JY-8 cell adhesion via leukocyte function associated antigen 1 (LFA-1) to ICAM-1, range (110-140).
For data set [6] the target is unchanged. As to the kind of experiment: Inhibition of JY-8 cell adhesion via leukocyte function associated antigen 1 (LFA-1) to ICAM-1, range (370-470). It is filed as cell-based.
Data set [7] has the same target. As to the kind of experiment: Inhibition of JY-8 cell adhesion via leukocyte function associated antigen 1 (LFA-1) to ICAM-1, range (90-100). The format is cell-based.
A short description of data set [8]: Pharmacokinetic parameter was evaluated which is represented as AUC when administered orally a dose of 5 mg/kg; range (4.2-8.8). The following applies: in vivo, po. It is filed as ADME, organism-based. Further details: dose 5 mg/kg, route oral.
Data set [9] can be described thus: Mean Cmax in rats after 5 mg/kg oral dose, range (0.4-0.8). It is filed as ADME, organism-based. Further details: dose 5 mg/kg, route oral. Conditions: rat, in vivo.
A short description of data set [10]: Pharmacokinetic parameter was evaluated after oral administration of 5 mg/kg; range (4-8). The format is ADME, organism-based. Further details: dose 5 mg/kg, route oral. The following applies: in vivo.
Data set [11] can be described thus: solubility was determined. The format is physicochemical. In a few lines: (§1)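 Excess solid removed by filtration. The saturated solution was diluted and drug concentration measured by UV spectrophotometry.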
The nature of data set [12]: Half life when administered 5 mg/kg orally; range (4.1-5.5). It is filed as ADME, organism-based. Further details: dose 5 mg/kg. Conditions: in vivo, po.
The target in data set [13] is T1, Intercellular adhesion molecule (ICAM-1), Integrin alpha-L/beta-2.
Data set [14] is described as follows: Mean Cmax in rats after 5 mg/kg oral dose, range (0.17-0.20). The following applies: rat, in vivo. The format is ADME, organism-based. Further details: dose 5 mg/kg, route oral.
Data set [15] can be described thus: Pharmacokinetic parameter was evaluated which is represented as AUC when administered 5 mg/Kg orally; range (0.19-0.35). The following applies: in vivo, po. The format is ADME.
The nature of data set [16]: Pharmacokinetic parameter was evaluated after oral administration of 5 mg/kg; range (0.2-1). It is filed as ADME, organism-based. Further details: dose 5 mg/kg, route oral. Conditions: in vivo.
Data set [17] in a line: Pharmacokinetic parameter was evaluated which is represented as AUC when administered 5 mg/kg intravenously; range (2.1-2.3). It is filed as ADME, organism-based. Further details: dose 5 mg/kg, route intravenous. The following applies: in vivo, iv.
The nature of data set [18]: Pharmacokinetic parameter was evaluated which is represented as Vbeta; range (0.9-6). It is filed as ADME.
The nature of data set [19]: Half life when administered 5 mg/kg orally; range (0.99-1.14). The format is ADME, organism-based. Further details: dose 5 mg/kg. The following applies: in vivo, po.
A short description of data set [20]: Half life when administered intravenously; range (0.3-1.79). The format is ADME, organism-based. The following applies: in vivo, iv.
Data set [21] addresses T1, Intercellular adhesion molecule (ICAM-1), Integrin alpha-L/beta-2. As to the kind of experiment: Inhibition of JY-8 cell adhesion via leukocyte function associated antigen 1 (LFA-1) to ICAM-1, range (30-60). It is filed as cell-based.
The nature of data set [22]: Bioavailability was evaluated after oral administration of 5 mg/kg; range (8.7-15.8). It is filed as ADME, organism-based. Conditions: eutheria, in vivo.
For data set [23], the target named is T1, Intercellular adhesion molecule (ICAM-1), Integrin alpha-L/beta-2. Put plainly: Inhibition of JY-8 cell adhesion via leukocyte function associated antigen 1 (LFA-1) to ICAM-1, range (320-350). It is filed as cell-based.
For data set [24] the target is unchanged. Put plainly: Inhibition of JY-8 cell adhesion via leukocyte function associated antigen 1 (LFA-1) to ICAM-1, range (100-110). It is filed as cell-based.
Data set [25] shares this target. The source holds these as a separate data set.
The nature of data set [26]: AUC(area under curve) was determined after intravenous administration in rats. The format is ADME, organism-based. The following applies: rat, plasma.
The species named for another data set is Rattus norvegicus. Put plainly: Pharmacokinetic parameter was evaluated in rats which is represented as Vbeta. The format is ADME, organism-based. The following applies: in vivo.
The nature of data set [27]: solubility in rats. The format is ADME. The essentials: as §1
Data set [28] is described as follows: Bioavailability was evaluated in rats. The format is ADME, organism-based. Conditions: rat, in vivo.
Data set [29] is described as follows: Half life was determined after intravenous administration. It is filed as ADME, organism-based. Conditions: in vivo.

T1 sequence (P20701 whole entry): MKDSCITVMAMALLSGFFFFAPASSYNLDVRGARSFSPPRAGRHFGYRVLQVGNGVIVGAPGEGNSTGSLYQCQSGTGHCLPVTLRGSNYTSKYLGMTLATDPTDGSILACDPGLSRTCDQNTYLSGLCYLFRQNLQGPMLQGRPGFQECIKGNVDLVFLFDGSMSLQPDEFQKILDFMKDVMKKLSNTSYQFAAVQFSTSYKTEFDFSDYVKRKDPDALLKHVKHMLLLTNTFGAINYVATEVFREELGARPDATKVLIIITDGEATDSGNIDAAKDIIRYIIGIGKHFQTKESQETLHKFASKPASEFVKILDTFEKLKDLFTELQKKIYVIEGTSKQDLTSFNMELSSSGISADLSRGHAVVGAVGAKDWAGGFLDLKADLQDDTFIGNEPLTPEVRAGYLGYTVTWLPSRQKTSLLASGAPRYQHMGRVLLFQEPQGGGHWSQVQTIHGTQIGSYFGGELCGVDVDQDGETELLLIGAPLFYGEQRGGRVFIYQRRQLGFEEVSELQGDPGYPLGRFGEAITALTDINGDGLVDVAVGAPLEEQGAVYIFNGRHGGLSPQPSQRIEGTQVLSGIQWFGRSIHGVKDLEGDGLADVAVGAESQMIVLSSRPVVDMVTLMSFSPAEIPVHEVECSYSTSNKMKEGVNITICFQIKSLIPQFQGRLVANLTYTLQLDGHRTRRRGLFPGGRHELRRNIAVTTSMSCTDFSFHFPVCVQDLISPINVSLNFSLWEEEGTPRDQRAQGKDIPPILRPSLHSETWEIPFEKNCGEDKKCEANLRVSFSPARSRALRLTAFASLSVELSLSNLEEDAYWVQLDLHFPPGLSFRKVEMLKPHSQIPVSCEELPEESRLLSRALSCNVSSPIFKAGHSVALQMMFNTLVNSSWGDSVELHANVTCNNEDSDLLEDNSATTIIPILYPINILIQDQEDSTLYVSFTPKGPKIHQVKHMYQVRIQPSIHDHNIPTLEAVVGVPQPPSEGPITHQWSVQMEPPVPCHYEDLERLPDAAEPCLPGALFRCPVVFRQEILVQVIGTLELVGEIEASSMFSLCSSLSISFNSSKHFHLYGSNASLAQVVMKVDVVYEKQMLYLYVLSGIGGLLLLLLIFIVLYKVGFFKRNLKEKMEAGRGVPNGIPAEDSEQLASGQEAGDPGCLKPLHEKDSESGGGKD
T1 sequence (P05362 whole entry, further chain): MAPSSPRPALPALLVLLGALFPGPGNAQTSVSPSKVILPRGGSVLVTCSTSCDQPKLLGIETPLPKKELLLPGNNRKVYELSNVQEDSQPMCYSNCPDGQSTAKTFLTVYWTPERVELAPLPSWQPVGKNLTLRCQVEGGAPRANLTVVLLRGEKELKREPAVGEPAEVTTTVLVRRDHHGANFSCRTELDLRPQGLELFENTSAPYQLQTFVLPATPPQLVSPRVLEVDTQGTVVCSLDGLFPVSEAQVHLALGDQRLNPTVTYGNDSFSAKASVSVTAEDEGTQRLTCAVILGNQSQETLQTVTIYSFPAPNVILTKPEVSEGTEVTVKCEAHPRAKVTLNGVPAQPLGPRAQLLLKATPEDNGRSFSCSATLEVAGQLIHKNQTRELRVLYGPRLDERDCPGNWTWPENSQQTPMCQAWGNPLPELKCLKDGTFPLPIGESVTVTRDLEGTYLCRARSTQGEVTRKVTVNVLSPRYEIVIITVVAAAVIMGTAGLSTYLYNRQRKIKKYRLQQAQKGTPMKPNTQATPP
T1 sequence (P05107 whole entry): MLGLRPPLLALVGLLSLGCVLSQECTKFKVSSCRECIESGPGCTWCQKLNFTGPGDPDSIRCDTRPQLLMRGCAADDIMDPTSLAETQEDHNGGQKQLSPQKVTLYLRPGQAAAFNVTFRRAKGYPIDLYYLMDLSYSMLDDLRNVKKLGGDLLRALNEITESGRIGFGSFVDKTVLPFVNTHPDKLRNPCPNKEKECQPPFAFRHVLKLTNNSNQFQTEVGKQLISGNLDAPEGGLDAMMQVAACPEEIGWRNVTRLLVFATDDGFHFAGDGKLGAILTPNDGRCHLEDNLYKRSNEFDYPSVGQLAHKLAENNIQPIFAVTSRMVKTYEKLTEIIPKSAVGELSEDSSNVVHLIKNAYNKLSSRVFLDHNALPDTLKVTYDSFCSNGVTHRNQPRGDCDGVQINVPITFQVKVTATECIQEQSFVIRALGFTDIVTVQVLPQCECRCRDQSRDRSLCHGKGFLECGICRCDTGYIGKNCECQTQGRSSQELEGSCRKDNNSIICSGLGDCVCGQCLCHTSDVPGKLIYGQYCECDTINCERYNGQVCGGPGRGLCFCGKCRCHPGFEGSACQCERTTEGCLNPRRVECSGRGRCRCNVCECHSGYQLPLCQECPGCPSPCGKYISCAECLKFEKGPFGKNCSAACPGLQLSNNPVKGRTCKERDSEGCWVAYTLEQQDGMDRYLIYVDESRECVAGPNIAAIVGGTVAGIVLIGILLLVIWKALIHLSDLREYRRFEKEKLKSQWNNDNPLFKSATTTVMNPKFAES

Usually pIC50 stands for the IC50 on a negative log10 scale, so that one unit is a factor of ten. In data set [1], `CCn1ccc2cccc(Sc3ccc(/C=C/C(=O)N4CCN(C(C)=O)CC4)cc3Cl)c21` gave a pIC50 of 6.89.
By pKd is commonly meant the Kd on a negative log10 scale, so that one unit is a factor of ten. A low value points to a high Kd. On to `Nc1ccc(Sc2ccc3ccccc3c2Cl)c(Cl)c1`, for which, in data set [2], the pKd is above 4.70. For the same molecule, the negative-log IC50 (pIC50) in [3] is 5.64.
Regarding `c1ccc2c(c1)OCCO2`, in data set [4], the pKd is 2.00.
Turning to `CC(=O)N1CCN(C(=O)/C=C/c2ccc(Sc3ccc4c(c3)OCO4)c(Cl)c2)CC1`, the pIC50 in [5] is 6.92.
In [6], `CC(=O)N1CCN(C(=O)/C=C/c2ccc(Sc3ccc4[nH]cc(CN(C)C)c4c3)c(Cl)c2)CC1` showed a pIC50 of 6.38.
`CC(=O)N1CCN(C(=O)/C=C/c2ccc(Sc3cccc4ccn(C)c34)c(Cl)c2)CC1` gave a pIC50 in data set [3] of 7.15.
Same read-out and setting: to `CC(=O)N1CCN(C(=O)/C=C/c2ccc(Sc3ccc4c(c3)OCC(C(=O)N(C)C)O4)c(Cl)c2)CC1` (stereo unspecified) belongs 6.29; to `CC(=O)N1CCN(C(=O)/C=C/c2ccc(Sc3ccc4c(c3)OCC(CO)O4)c(Cl)c2)CC1` (stereo unspecified), 7.70.
The same measure, in the same setting: to `CCOc1c(Sc2ccc(/C=C/C(=O)N3CCN(C(C)=O)CC3)cc2Cl)cc(Cl)c2cccnc12` belongs 6.24; to `CC(=O)N1CCN(C(=O)/C=C/c2ccc(Sc3ccc4c(ccn4C)c3)c(Cl)c2)CC1`, 7.70.
The molecule `CCOc1c(Sc2ccc(/C=C/C(=O)N3CCN(C(C)=O)CC3)cc2Cl)ccc2c1OCCO2` showed a negative logarithm of the IC50 (pIC50) in data set [7] of 7.00.
In data set [4], `Cn1ccc2ccccc21` gave a negative-log Kd (pKd) of 2.85.
One may read the AUC as concentration integrated over time. A lower AUC goes with less exposure. The Cmax is the peak of the concentration-time curve. As usually defined, the Tmax is the time from dosing to the highest level. As a reminder, the solubility is the concentration that dissolves in the medium under given conditions. Lower therefore signals little dissolved substance. The half-life is the time needed for the level to fall by half in the phase considered. Lower therefore signals rapid decline. `CC(=O)N1CCN(C(=O)/C=C/c2ccc(Sc3ccc4[nH]ccc4c3)c(Cl)c2)CC1`: the AUC in data set [8] is 5800 ng·h/mL. In data set [9], this molecule had a Cmax of 600 ng/mL. The Tmax in [10] came out at 360 min. In data set [11], this molecule had a solubility of 0.8 µg/mL (≈ 1.82 µM). The molecule also showed a half-life in data set [12] of 282 min. Further, the pIC50 in data set [13] is 7.70.
As a reminder, the bioavailability is dose-corrected exposure relative to a reference, in per cent. In turn, `CC(=O)N1CCN(C(=O)/C=C/c2ccc(Sc3ccc4c(c3)OCCO4)c(Cl)c2)CC1` gave a Cmax in data set [14] of 190 ng/mL. Further, the AUC amounted to 280 ng·h/mL in data set [15] and 2200 ng·h/mL in data set [17]. For the same molecule, the Tmax in data set [16] was found to be 30 min. The molecule further came in with a Vbeta in data set [18] of 3 kg⁻¹. The solubility in [11] worked out at 4.1 µg/mL (≈ 8.93 µM). Further, the half-life was 66 min in [19] and 33 min in data set [20]. Moreover, the pIC50 in data set [21] is 7.40. The bioavailability in data set [22] amounted to 12.4%.
Take `CC(=O)N1CCN(C(=O)/C=C/c2ccc(Sc3ccc4c(ccn4CC(=O)O)c3)c(Cl)c2)CC1`: the negative logarithm of the IC50 (pIC50) in [23] is 6.48.
For the molecule `CCn1cc(CN(C)C)c2cccc(Sc3ccc(/C=C/C(=O)N4CCN(C(C)=O)CC4)cc3Cl)c21`, the negative logarithm of the IC50 (pIC50) in [24] was 7.00.
In turn, `CC(=O)N1CCN(C(=O)/C=C/c2ccc(Sc3ccc4c(c3)OCC(C(=O)O)O4)c(Cl)c2)CC1` (stereo unspecified) showed a negative-log IC50 (pIC50) in data set [3] of 5.92.
The molecule `CC(=O)N1CCN(C(=O)/C=C/c2ccc(Sc3cc4[nH]c(O)nc4cc3Cl)c(Cl)c2)CC1` had a negative logarithm of the IC50 (pIC50) in data set [25] of 6.10.
Turning to `CC(=O)N1CCN(C(=O)/C=C/c2ccc(Sc3ccc4cc[nH]c4c3)c(Cl)c2)CC1`, the negative-log IC50 (pIC50) in data set [3] is 6.82.
`COCCn1ccc2cc(Sc3ccc(/C=C/C(=O)N4CCN(C(C)=O)CC4)cc3Cl)ccc21`: the pIC50 in data set [21] is 7.22.
In turn, `CC(=O)N1CCN(C(=O)/C=C/c2ccc(Sc3ccccc3C(C)C)c([N+](=O)[O-])c2)CC1` [A-286982] returned an area under the curve (AUC) in data set [26] of 1900 ng·h/mL. In the data set filed under Rattus norvegicus, this molecule had a Vbeta of 2 kg⁻¹. Moreover, the solubility in data set [27] was found to be 0.9 µg/mL (≈ 1.98 µM). In data set [28], this molecule had a bioavailability of 0%. This molecule showed a half-life in [29] of 24 min.
`c1ccc2nsnc2c1` [BENZO[1,2,5]THIADIAZOLE] showed a pKd in [4] of 2.10.

For the origin of these results see ChEMBL document CHEMBL1134392, “Novel p-arylthio cinnamides as antagonists of leukocyte function-associated antigen-1/intracellular adhesion molecule-1 interaction. 2. Mechanism of inhibition and structure-based improvement of pharmaceutical properties” (J Med Chem, 2001).
